Results published in ChEMBL document CHEMBL1140876, “Synthesis and antibacterial property of quinolines with potent DNA gyrase activity” (2009).
≈ marks a conversion by molar mass, not a printed value. Calls of active or inactive are those of the source. No cut-off for these calls is given here.

Legend:
[1] = test system: Pseudomonas aeruginosa; experiment: Antimicrobial activity against Pseudomonas aeruginosa at 15 ug after 24 hrs by disk diffusion method; assay type: functional; conditions: read-out: IZ
Procedure, shortened: (§1)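 Inoculum made in 0.85% saline against McFarland standard, swabbed evenly onto nutrient agar; sterile filter-paper discs set equidistant and loaded with equal volumes of drug at varying amounts; zone of inhibition measured after 24 h at 37 °C; ciprofloxacin reference.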

[2] = test system: Bacillus subtilis; experiment: Antimicrobial activity against Bacillus subtilis at 25 ug after 24 hrs by disk diffusion method; assay type: functional; conditions: read-out: IZ; procedure, shortened: as §1
[3] = test system: Klebsiella pneumoniae; experiment: Antimicrobial activity against Klebsiella pneumoniae at 10 ug after 24 hrs by disk diffusion method; assay type: functional; conditions: read-out: IZ; procedure, shortened: as §1
[4] = test system: Salmonella typhimurium; experiment: Antimicrobial activity against Salmonella Typhimurium at 20 ug after 24 hrs by disk diffusion method; assay type: functional, Salmonella enterica subsp. enterica serovar Typhimurium; conditions: Salmonella enterica, read-out: IZ; procedure, shortened: as §1
[5] = test system: Klebsiella pneumoniae; experiment: Antimicrobial activity against Klebsiella pneumoniae by broth microdilution assay; assay type: functional
Procedure, shortened: (§2)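 Broth microdilution per NCCLS 1997 in 96-well plate; final inoculum 10^5 cfu/mL; incubated 35.7 °C in air 18–20 h; MIC read as lowest concentration with no visible growth.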

[6] = test system: Pseudomonas aeruginosa; experiment: Antimicrobial activity against Pseudomonas aeruginosa at 10 ug after 24 hrs by disk diffusion method; assay type: functional; conditions: read-out: IZ; procedure, shortened: as §1
[7] = test system: Salmonella typhimurium; experiment: Antimicrobial activity against Salmonella Typhimurium at 25 ug after 24 hrs by disk diffusion method; assay type: functional, Salmonella enterica subsp. enterica serovar Typhimurium; conditions: Salmonella enterica, read-out: IZ; procedure, shortened: as §1
[8] = test system: Staphylococcus aureus; experiment: Antimicrobial activity against Staphylococcus aureus at 25 ug after 24 hrs by disk diffusion method; assay type: functional; conditions: read-out: IZ; procedure, shortened: as §1
[9] = test system: Staphylococcus aureus; experiment: Antimicrobial activity against Staphylococcus aureus at 20 ug after 24 hrs by disk diffusion method; assay type: functional; conditions: read-out: IZ; procedure, shortened: as §1
[10] = test system: Klebsiella pneumoniae; experiment: Antimicrobial activity against Klebsiella pneumoniae at 20 ug after 24 hrs by disk diffusion method; assay type: functional; conditions: read-out: IZ; procedure, shortened: as §1
[11] = test system: Escherichia coli; experiment: Antimicrobial activity against Escherichia coli by broth microdilution assay; assay type: functional; procedure, shortened: as §2
[12] = test system: Salmonella typhi; experiment: Antimicrobial activity against Salmonella typhi by broth microdilution assay; assay type: functional, Salmonella enterica subsp. enterica serovar Typhi; conditions: Salmonella enterica
Procedure, shortened: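 Broth microdilution in 96-well plates following the NCCLS 1997 protocol. Final inoculum was 10^5 cfu/mL, with a control organism run alongside. Plates were incubated at 35.7 °C in air for 18–20 h. MIC is the lowest concentration with no visible growth.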

[13] = test system: Salmonella typhimurium; experiment: Antimicrobial activity against Salmonella Typhimurium at 15 ug after 24 hrs by disk diffusion method; assay type: functional, Salmonella enterica subsp. enterica serovar Typhimurium; conditions: Salmonella enterica, read-out: IZ; procedure, shortened: as §1
[14] = test system: Escherichia coli; experiment: Antimicrobial activity against Escherichia coli at 15 ug after 24 hrs by disk diffusion method; assay type: functional; conditions: read-out: IZ; procedure, shortened: as §1
[15] = test system: Staphylococcus aureus; experiment: Antimicrobial activity against Staphylococcus aureus at 10 ug after 24 hrs by disk diffusion method; assay type: functional; conditions: read-out: IZ; procedure, shortened: as §1
[16] = test system: Pseudomonas aeruginosa; experiment: Antimicrobial activity against Pseudomonas aeruginosa by broth microdilution assay; assay type: functional; procedure, shortened: as §2
[17] = test system: Escherichia coli; experiment: Antimicrobial activity against Escherichia coli at 25 ug after 24 hrs by disk diffusion method; assay type: functional; conditions: read-out: IZ; procedure, shortened: as §1
[18] = test system: Klebsiella pneumoniae; experiment: Antimicrobial activity against Klebsiella pneumoniae at 25 ug after 24 hrs by disk diffusion method; assay type: functional; conditions: read-out: IZ; procedure, shortened: as §1
[19] = test system: Staphylococcus aureus; experiment: Antimicrobial activity against Staphylococcus aureus at 15 ug after 24 hrs by disk diffusion method; assay type: functional; conditions: read-out: IZ; procedure, shortened: as §1
[20] = test system: Bacillus subtilis; experiment: Antimicrobial activity against Bacillus subtilis at 15 ug after 24 hrs by disk diffusion method; assay type: functional; conditions: read-out: IZ; procedure, shortened: as §1
[21] = test system: Staphylococcus aureus; experiment: Antimicrobial activity against Staphylococcus aureus by broth microdilution assay; assay type: functional; procedure, shortened: as §2
[22] = Inhibition of DNA gyrase assessed as conversion of relaxed pBR322 to supercoiled form
Procedure, shortened: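 Supercoiling in 15 µL reactions: gyrase assay buffer, 150 ng relaxed pBR322, 2–3 µL purified DNA gyrase, 3 h at 37 °C (E. coli); stopped with 50% glycerol/0.25% bromophenol blue; 1% agarose in 1× TBE pH 8.3, 90 V 3 h; ethidium bromide stain; supercoiled band brightness by densitometry. Ciprofloxacin comparator.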

[23] = test system: Escherichia coli; experiment: Antimicrobial activity against Escherichia coli at 5 ug after 24 hrs by disk diffusion method; assay type: functional; conditions: read-out: IZ; procedure, shortened: as §1
[24] = test system: Staphylococcus aureus; experiment: Antimicrobial activity against Staphylococcus aureus at 5 ug after 24 hrs by disk diffusion method; assay type: functional; conditions: read-out: IZ; procedure, shortened: as §1
[25] = Inhibition of DNA gyrase assessed as pBR322 DNA relaxation at 5 uM
Procedure, shortened: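 Relaxation without ATP: gyrase (60 nM) with supercoiled pBR322 DNA (6 nM) and drug at […] for 1 h at 37 °C; relaxation judged by gel. Ciprofloxacin, novobiocin and nalidixic acid comparators.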

[26] = test system: Pseudomonas aeruginosa; experiment: Antimicrobial activity against Pseudomonas aeruginosa at 5 ug after 24 hrs by disk diffusion method; assay type: functional; conditions: read-out: IZ; procedure, shortened: as §1
[27] = test system: Salmonella typhimurium; experiment: Antimicrobial activity against Salmonella Typhimurium at 5 ug after 24 hrs by disk diffusion method; assay type: functional, Salmonella enterica subsp. enterica serovar Typhimurium; conditions: Salmonella enterica, read-out: IZ; procedure, shortened: as §1
[28] = test system: Pseudomonas aeruginosa; experiment: Antimicrobial activity against Pseudomonas aeruginosa at 25 ug after 24 hrs by disk diffusion method; assay type: functional; conditions: read-out: IZ; procedure, shortened: as §1
[29] = test system: Escherichia coli; experiment: Antimicrobial activity against Escherichia coli at 20 ug after 24 hrs by disk diffusion method; assay type: functional; conditions: read-out: IZ; procedure, shortened: as §1
[30] = test system: Bacillus subtilis; experiment: Antimicrobial activity against Bacillus subtilis at 20 ug after 24 hrs by disk diffusion method; assay type: functional; conditions: read-out: IZ; procedure, shortened: as §1
[31] = test system: Bacillus subtilis; experiment: Antimicrobial activity against Bacillus subtilis by broth microdilution assay; assay type: functional; procedure, shortened: as §2
[32] = test system: Escherichia coli; experiment: Antimicrobial activity against Escherichia coli at 10 ug after 24 hrs by disk diffusion method; assay type: functional; conditions: read-out: IZ; procedure, shortened: as §1
[33] = test system: Klebsiella pneumoniae; experiment: Antimicrobial activity against Klebsiella pneumoniae at 15 ug after 24 hrs by disk diffusion method; assay type: functional; conditions: read-out: IZ; procedure, shortened: as §1
[34] = test system: Klebsiella pneumoniae; experiment: Antimicrobial activity against Klebsiella pneumoniae at 5 ug after 24 hrs by disk diffusion method; assay type: functional; conditions: read-out: IZ; procedure, shortened: as §1
[35] = test system: Salmonella typhimurium; experiment: Antimicrobial activity against Salmonella Typhimurium at 10 ug after 24 hrs by disk diffusion method; assay type: functional, Salmonella enterica subsp. enterica serovar Typhimurium; conditions: Salmonella enterica, read-out: IZ; procedure, shortened: as §1
[36] = test system: Pseudomonas aeruginosa; experiment: Antimicrobial activity against Pseudomonas aeruginosa at 20 ug after 24 hrs by disk diffusion method; assay type: functional; conditions: read-out: IZ; procedure, shortened: as §1

O=C1c2ccccc2C(=O)C12Nc1ccc(Br)cc1[C@H]1OCCC[C@H]12
zone of inhibition at 15 µg/disc [1]: 16 mm | zone of inhibition at 25 µg/disc [2]: 10 mm | zone of inhibition at 10 µg/disc [3]: 10 mm | zone of inhibition at 20 µg/disc [4]: 14 mm | MIC50 [5]: 0.25 µg/mL (≈ 0.628 µM) | MIC90 [5]: 4 µg/mL (≈ 10 µM) | zone of inhibition at 10 µg/disc [6]: 14 mm | zone of inhibition at 25 µg/disc [7]: 16 mm | zone of inhibition at 25 µg/disc [8]: 14 mm | zone of inhibition at 20 µg/disc [9]: 12 mm | zone of inhibition at 20 µg/disc [10]: 14 mm | MIC50 [11]: 2 µg/mL (≈ 5.02 µM) | MIC90 [11]: 4 µg/mL (≈ 10 µM) | MIC50 [12]: 1.64 µg/mL (≈ 4.12 µM) | MIC90 [12]: 2.5 µg/mL (≈ 6.28 µM) | zone of inhibition at 15 µg/disc [13]: 13 mm | zone of inhibition at 15 µg/disc [14]: 10 mm | zone of inhibition at 10 µg/disc [15]: 9 mm | MIC50 [16]: 1 µg/mL (≈ 2.51 µM) | MIC90 [16]: 8 µg/mL (≈ 20.1 µM) | zone of inhibition at 25 µg/disc [17]: 13 mm | zone of inhibition at 25 µg/disc [18]: 16 mm | zone of inhibition at 15 µg/disc [19]: 10 mm | zone of inhibition at 15 µg/disc [20]: 8 mm | MIC50 [21]: 64 µg/mL (≈ 161 µM) | MIC90 [21]: 64 µg/mL (≈ 161 µM) | Activity [22]: Active | zone of inhibition at 5 µg/disc [23]: 8 mm | zone of inhibition at 5 µg/disc [24]: 8 mm | Activity [25]: inactive | zone of inhibition at 5 µg/disc [26]: 10 mm | zone of inhibition at 5 µg/disc [27]: 8 mm | zone of inhibition at 25 µg/disc [28]: 23 mm | zone of inhibition at 20 µg/disc [29]: 12 mm | zone of inhibition at 20 µg/disc [30]: 9 mm | MIC50 [31]: 5 µg/mL (≈ 12.6 µM) | MIC90 [31]: 5 µg/mL (≈ 12.6 µM) | zone of inhibition at 10 µg/disc [32]: 9 mm | zone of inhibition at 15 µg/disc [33]: 13 mm | zone of inhibition at 5 µg/disc [34]: 8 mm | zone of inhibition at 10 µg/disc [35]: 10 mm | zone of inhibition at 20 µg/disc [36]: 20 mm
